Most compounds without a hit are left out; they make up all but 2% or so of the library.
MBD2 DNA inh = blocks human MBD2 binding to methylated DNA; Q9UBB5; inhibition, % at 4.4 µM; TR-FRET, MBD2 binding to methylated oligonucleotide; AID 686964; 0.31% of 370,000 active; in the data active means inhibition above about 13%
Target sequence (Q9UBB5 whole entry, looked up): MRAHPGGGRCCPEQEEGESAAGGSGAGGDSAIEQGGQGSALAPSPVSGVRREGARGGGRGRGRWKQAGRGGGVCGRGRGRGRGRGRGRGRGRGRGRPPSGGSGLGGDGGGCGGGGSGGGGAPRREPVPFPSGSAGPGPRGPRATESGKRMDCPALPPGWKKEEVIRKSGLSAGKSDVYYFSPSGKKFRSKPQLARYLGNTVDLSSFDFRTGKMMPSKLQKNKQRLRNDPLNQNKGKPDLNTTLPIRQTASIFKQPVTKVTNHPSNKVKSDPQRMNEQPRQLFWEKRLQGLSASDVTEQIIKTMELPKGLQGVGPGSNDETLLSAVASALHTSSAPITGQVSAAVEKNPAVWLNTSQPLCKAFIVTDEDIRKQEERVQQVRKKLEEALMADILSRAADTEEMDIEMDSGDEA
ARFGAP1 inh = inhibitors of rat ARFGAP1. Arfgap1-stimulated ARF1 GTP hydrolysis, GDP FP detection. 0.26% of 360,000 active. AID 651572. inhibition, % at 16.5 µM;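 active means inhibition above a per-plate limit, mean inhibition of low control wells plus 3 SD, cut at about 25% in these data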;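 further: 0% = DMSO wells with enzyme and 100% = wells lacking Arfgap1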
Target sequence (Q62848 1-136 limits assumed): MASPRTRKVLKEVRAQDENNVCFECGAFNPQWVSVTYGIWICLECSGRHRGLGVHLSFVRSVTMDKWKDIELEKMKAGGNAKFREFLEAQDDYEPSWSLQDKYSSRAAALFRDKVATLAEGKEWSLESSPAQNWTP
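Material: rat Arfgap1 catalytic domain, aa 1-136; also added: human ARF1(Δ1-17)-GTP substrate; compound dosing: one concentration, 16.5 µM, DMSO 1.26%; incubation: GTP hydrolysis reaction 2 h at 25 °C; measured by: Tracer-displacement fluorescence polarization with EDTA stop, 620/688 nm; evaluation: % inhibition from polarization; repeats: one replicate per compound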
ASAP1 inh = blocks human ASAP1-stimulated Arf1 GTP hydrolysis; Q9ULH1; GDP FP detection; inhibition, % at 16.5 µM; 0.19% of 360,000 active; in the data active means inhibition above about 25%;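 further: 0% = vehicle with enzyme and substrate and 100% = no enzyme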
UHRF1 binding = UHRF1 methyl-DNA binding inhibition. UHRF1 binding to methylated oligo, TR-FRET. 0.75% of 370,000 active. inhibition, % at 4.4 µM. Q96T88; in the data active means inhibition above about 21%;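 further: UHRF1 SRA domain binding a hemimethylated CpG hairpin DNA probe; 0% = median of test compound wells and 100% = reference inhibitor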
TCR-CD3 inh = human TCR-CD3 binding inhibition; TAMRA-labeled TCR probe fluorescence, biochemical; inhibition, % at 9.4 µM; 0.37% of 360,000 active; AID 651800; in the data active means inhibition above about 19%;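 further: recombinant mutant TCR 2C K166C tagged with TAMRA read by polarization; 0% = receptor in buffer alone and 100% = receptor with positive control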
LEDGF integ inh = blocks HIV-1 LEDGF/p75-dependent DNA integration. TR-FRET IN-LEDGF/p75 DNA integration, Eu/Cy5. inhibition, % at 3.7 µM. 0.64% of 370,000 active;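 active means inhibition above the screen-wide mean plus 3 SD, cut at about 13% in these data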;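 further: signal is the Cy5 over europium emission ratio at 671 and 618 nm; 0% = plate median of compound wells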
IN multimer up = HIV-1 integrase multimerization activation, counter-screen | shares compounds with LEDGF integ inh | 17% of 2,000 active | AID 1053131 | TR-FRET HIV-1 integrase multimerization, biochemical | activation, % at 7.7 µM; in the data active means activation above about 8.9%
TR-FRET interf = counter-screen for LEDGF/p75 integration inhibitors: TR-FRET optical interference. inhibition, % at 7.7 µM. 2,000 tested, under 10 active. shares compounds with LEDGF integ inh. TR-FRET optical interference counterscreen, HIV-1 IN multimerization;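 active means inhibition above the mean over all tested compounds plus 3 SD, which no compound reached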;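 further: 0% = integrase with antibodies and DMSO and 100% = antibodies without integrase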
LEDGF integ conf = confirmation of HIV-1 LEDGF/p75-dependent integration inhibitors; shares compounds with LEDGF integ inh; TR-FRET LEDGF/p75-dependent HIV-1 integration, biochemical; inhibition, % at 3.7 µM; 36% of 2,000 active; AID 1053136; in the data active means inhibition above about 14%
Active calls of the source: *; x = not tested or not shown.

SMILES | MBD2 DNA inh | ARFGAP1 inh | ASAP1 inh | UHRF1 binding | TCR-CD3 inh | LEDGF integ inh | IN multimer up | TR-FRET interf | LEDGF integ conf
CC(C)C[C@@H](COCc1ccc(Cl)cc1)N1CCN(C(=O)c2ccc(C(F)(F)F)cc2)CCC1=O | -2.3 | -1.9 | 12.6 | 0.7 | -5.5 | -2.9 | x | x | x
Cc1ccc(OCCN2CCOCC2)cc1C | -2.5 | -3.0 | -0.4 | -1.7 | 2.3 | -2.2 | x | x | x
O=C(COc1ccccc1[N+](=O)[O-])NCCC1=CCCCC1 | -2.5 | 4.6 | 0.1 | -1.8 | 6.6 | 18.5* | 0.4 | -2.1 | -1.3
CSc1ccc(CN2CCCC(CO)(Cc3ccccc3)C2)cc1 (stereo not given) | -3.4 | -8.3 | 3.0 | -0.8 | 6.4 | -4.7 | x | x | x
CC(=O)C1=CCC(c2cccc(Cl)c2)N(S(=O)(=O)c2ccc(C)cc2)C1 (stereo not given) | -0.2 | -11.3 | -4.7 | 1.2 | 4.1 | -2.0 | x | x | x
O=C(CCC1CCCCC1)Nc1nccs1 | 1.3 | -1.3 | -1.1 | -1.4 | 6.2 | 20.9* | 0.0 | -0.1 | -3.8
Oc1ccc(-c2csc(Nc3cccc4ccccc34)n2)cc1O | -0.2 | 11.1 | 21.5 | -1.2 | 10.4 | 23.5* | 16.5* | -83.2 | 67.9*
CCCNC(=O)C1(C)CCN(CCC(=O)c2ccc(Br)cc2)C1 (stereo not given) | -7.0 | 10.5 | 4.8 | 3.1 | 0.6 | 62.9* | 0.1 | -0.7 | 0.4
Cc1ccc(N(CC(=O)N/N=C/c2cc(C)n(-c3ccccc3)c2C)S(C)(=O)=O)c(C)c1 | 7.0 | 2.9 | -4.7 | -2.5 | -3.9 | -1.2 | x | x | x
COc1ccc(NC(=O)CCCn2cnc3ccccc3c2=O)c(OC)c1 | 1.4 | 3.2 | -8.9 | 2.0 | -0.4 | 16.2* | -0.6 | 2.2 | -12.8
CCOC(=O)c1cnc2c(ccc3ccccc32)c1N | -2.2 | -4.3 | -0.7 | -0.1 | 5.7 | 59.6* | 7.9 | -39.9 | -0.9
COc1ccc(C(=O)N(c2ccc(OC)cc2)S(=O)(=O)c2cccs2)cc1 | -8.0 | -8.8 | -2.6 | 0.6 | 8.6 | 23.9* | 0.3 | -1.7 | -1.8
N#CC1=C(N)n2c(s/c(=C\c3ccco3)c2=O)=C(C#N)C1c1ccco1 (stereo not given) | 12.4 | 0.4 | -9.4 | 41.1* | 7.4 | 38.0* | 18.0* | -91.0 | 66.5*
Cc1ccc(S(=O)(=O)N2CCCC2)cc1C(=O)N1CCN(Cc2ccccc2)CC1 | 2.1 | 13.9 | -5.0 | -1.3 | 6.2 | 22.4* | -0.4 | 2.3 | 0.5
CC1C/C=C/C=C/C=C/C=C/C(O[C@@H]2O[C@H](C)[C@@H](O)[C@H](N)[C@@H]2O)CC2OC(O)(CC(O)CC3OC3/C=C/C(=O)O1)CC(O)C2C(=O)O (stereo not given in full) | 4.0 | 8.4 | -16.6 | 9.9 | -0.5 | 20.9* | 0.8 | -4.0 | 35.4*
O=C(NC12CC3CC(CC(C3)C1)C2)N1CCN(c2ccccn2)CC1 | 3.9 | 4.4 | 11.9 | -0.5 | -2.5 | 49.4* | -0.2 | 1.0 | -7.5
S=C(NCc1ccccc1)NCc1cccc(CNC(=S)NCc2ccccc2)c1 | 1.5 | 6.4 | 9.2 | -5.9 | 12.7 | 43.9* | 1.5 | -7.3 | -11.3
CCCCNC(=O)C1(C)CCN1C(=O)c1ccc2c(c1)C(C)(C)CCC2(C)C (stereo not given) | 1.1 | 2.6 | 9.7 | -0.3 | -4.2 | -3.5 | x | x | x
O=S(=O)(c1ccccc1)n1ccc2cccnc21 | -3.2 | 6.1 | -4.3 | 5.1 | 8.8 | 2.0 | x | x | x
O=C1C2C(C(=O)N1/N=C/c1cc([N+](=O)[O-])c(O)cc1O)C1C=CC2C12CC2 (stereo not given) | 1.5 | 8.3 | 6.1 | 14.7 | 7.8 | 18.2* | 7.4 | -37.2 | 19.7*
CCCCc1cc(=O)oc2cc(OC3CCCCC3=O)ccc12 (stereo not given) | -6.2 | 1.4 | 6.8 | -0.4 | -0.7 | 18.2* | 0.4 | -1.3 | -7.0
COc1cc(C2C3=C(COC3=O)Oc3cc4c(cc32)OCO4)cc(OC)c1O (stereo not given) | -1.4 | -14.6 | 5.8 | 1.5 | 7.0 | 23.1* | -0.3 | 1.8 | -3.4
O=C(Nc1ccc(Br)cc1)C1CCN(C(=O)c2ccco2)CC1 | -0.1 | -0.6 | 8.1 | 0.6 | -4.3 | -9.7 | x | x | x
Clc1ccc(-c2nc3ccccn3c2CN2CCCCC2)cc1 | 2.0 | 5.1 | -8.4 | 8.7 | -5.8 | 5.4 | x | x | x
Cc1ccc(S(=O)(=O)Cc2ccc(C(=O)N3CCN(c4cccc(C)c4C)CC3)o2)cc1 | 4.2 | -8.9 | -10.0 | 0.3 | -5.1 | 2.1 | x | x | x
SMILES | MBD2 DNA inh | ARFGAP1 inh | ASAP1 inh | UHRF1 binding | TCR-CD3 inh | LEDGF integ inh | IN multimer up | TR-FRET interf | LEDGF integ conf
CC(C)(C)c1ccc(CNc2nc(-c3ccccn3)nnc2-c2ccccc2)cc1 | 5.2 | x | x | 5.4 | x | -6.6 | x | x | x
Cc1cc(C(=O)COc2cccnc2[N+](=O)[O-])c(C)n1Cc1cccs1 | -1.0 | -0.6 | -2.3 | 1.4 | 0.6 | 13.7* | 1.5 | -7.6 | 5.0
CC(C)C[C@H](NC(=O)c1nc[nH]c1C(=O)NCc1ccc(CNC(=O)OC(C)(C)C)cc1)C(=O)OCc1ccccc1 | -0.9 | 20.1 | -6.5 | 0.3 | -0.5 | -1.9 | x | x | x
CC(Oc1ccc(Br)cc1)C(=O)Nc1cc(Cl)ccc1N1CCN(C)CC1 (stereo not given) | -6.2 | 22.3 | -12.9 | 0.8 | -3.3 | 1.9 | x | x | x
Cc1cccc(N2CCN(C(=O)c3cc(S(=O)(=O)N(C)C)ccc3Cl)CC2)c1C | 1.6 | x | x | 0.6 | x | -2.7 | x | x | x
O=C(NC1CCCCN(Cc2cccc(C(F)(F)F)c2)C1=O)C1C2CC3CC(C2)CC1C3 (stereo not given) | -3.1 | x | x | 0.6 | x | -0.4 | x | x | x
Cc1ccsc1CNC12CC3CC(CC(C3)C1)C2 | 1.2 | 1.7 | -6.6 | 8.2 | -3.1 | -3.0 | x | x | x
Cc1nc2[nH]c(=S)[nH]c(=O)c2nc1C | -0.6 | 15.9 | 2.0 | 1.6 | 1.8 | 2.9 | x | x | x
COc1cc(/C=N/Nc2nncn2/N=C/c2ccc(O)c(OC)c2)ccc1O | 2.3 | 10.5 | -14.7 | 10.5 | -1.5 | 47.9* | 6.8 | -24.2 | -5.9
CC1(C(=O)NCCC(F)(F)F)Cc2c(-c3cccc(C(N)=O)c3)ccnc2O1 (stereo not given) | -2.3 | -15.3 | -0.3 | 0.6 | 3.8 | 14.2* | -1.8 | 9.1 | -1.7
O=C(Nc1ccc(C(=O)N2CCCC2)cc1)C1CCCC1 | -0.1 | 5.5 | -4.2 | -3.7 | 0.4 | -1.4 | x | x | x
COc1ccc(-c2csc(C(C)(O)c3cccc(OC)c3)n2)cc1 (stereo not given) | 1.9 | 10.9 | 1.6 | -2.7 | -3.2 | 21.7* | 0.0 | -0.2 | -4.7
CC1OC(Oc2c(-c3cc(O)c(O)c(O)c3)oc3cc(O)cc(O)c3c2=O)C(O)C(O)C1O (stereo not given) | 2.6 | -1.8 | -8.0 | 2.4 | 15.3 | 38.6* | 41.1* | -146.1 | 52.7*
Cc1[nH]c(=O)[nH]c1C(=O)CCCCC(=O)O | 1.6 | -8.8 | -3.7 | 1.7 | -8.5 | 73.4* | -1.6 | 8.2 | 59.6*

Assay outcomes deposited in PubChem by The Scripps Research Institute Molecular Screening Center.
